Test results reported in ChEMBL document CHEMBL1138093, “C-(4,5,6-trimethoxyindan-1-yl)methanamine: a mescaline analogue designed using a homology model of the 5-HT2A receptor” (J Med Chem, 2006).

What was measured:
[1] = molecular target: 5-hydroxytryptamine receptor 2A (Rattus norvegicus) (UniProt P14842); test: (§1) Activity at rat 5HT2A receptor assessed as 5-HT-stimulated IP3 accumulation; type: functional
How it was run: (§2)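 Rat 5-HT2A-expressing stable cell line, seeded and assayed at 70% confluence. Cells were labeled 18-20 h with [3H]myoinositol at 1.0 µCi/mL, then pretreated 15 min with 10 µM pargyline/10 mM LiCl. Drug exposure was 30 min at 37 °C under 5% CO2. The assay was stopped with 10 mM formic acid, and [3H]inositol phosphates were isolated on Dowex-1 columns.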

[2] = molecular target: T1, 5-hydroxytryptamine receptor 2A (Rattus norvegicus, UniProt P14842); test: as §1; type: functional; how it was run: as §2
T1 sequence (P14842 whole entry): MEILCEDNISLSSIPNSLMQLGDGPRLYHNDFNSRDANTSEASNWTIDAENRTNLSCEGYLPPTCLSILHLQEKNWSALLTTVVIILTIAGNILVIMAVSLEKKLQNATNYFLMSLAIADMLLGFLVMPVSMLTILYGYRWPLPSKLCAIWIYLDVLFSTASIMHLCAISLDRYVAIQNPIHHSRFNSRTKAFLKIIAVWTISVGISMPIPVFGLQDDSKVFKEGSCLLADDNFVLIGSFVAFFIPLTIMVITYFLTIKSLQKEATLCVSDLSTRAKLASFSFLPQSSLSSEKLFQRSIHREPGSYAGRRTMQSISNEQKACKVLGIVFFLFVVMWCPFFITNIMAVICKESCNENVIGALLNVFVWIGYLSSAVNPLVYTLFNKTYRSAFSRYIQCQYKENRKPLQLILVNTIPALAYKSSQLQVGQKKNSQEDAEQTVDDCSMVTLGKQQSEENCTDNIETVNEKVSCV

[3] = molecular target: T1, 5-hydroxytryptamine receptor 2A; test: Displacement of [125I]DOI from rat 5HT2A receptor
How it was run: (§3)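 Stably transfected cells expressing rat 5-HT2A or 5-HT2C were serum-starved 5 h and pelleted. Binding used 50 mM Tris, 0.5 mM EDTA, 10 mM MgCl2, pH 7.4, incubated 60 min at 25 °C. Bound was separated by filtration onto PEI-soaked GF/B filters, then scintillation counting. Values came from competition curves.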

[4] = molecular target: T2, 5-hydroxytryptamine receptor 2C (Rattus norvegicus, UniProt P08909); test: Displacement of [125I]DOI from rat 5HT2C receptor; how it was run: as §3
T2 sequence (P08909 whole entry): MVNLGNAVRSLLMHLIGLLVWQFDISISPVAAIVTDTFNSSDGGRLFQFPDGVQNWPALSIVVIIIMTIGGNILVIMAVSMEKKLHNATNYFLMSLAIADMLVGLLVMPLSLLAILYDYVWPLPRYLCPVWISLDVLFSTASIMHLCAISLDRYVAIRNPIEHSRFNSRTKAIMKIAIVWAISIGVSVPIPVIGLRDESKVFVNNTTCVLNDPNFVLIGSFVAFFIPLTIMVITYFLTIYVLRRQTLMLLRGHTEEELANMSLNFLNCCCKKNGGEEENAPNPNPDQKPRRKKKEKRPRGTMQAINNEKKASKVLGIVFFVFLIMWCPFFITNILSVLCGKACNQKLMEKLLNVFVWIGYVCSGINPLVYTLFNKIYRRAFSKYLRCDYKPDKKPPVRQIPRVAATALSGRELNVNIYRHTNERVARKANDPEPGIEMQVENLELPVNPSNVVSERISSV

Rattus norvegicus = species: Rattus norvegicus; test: Hallucinogenic activity in rat; type: functional; conditions: for ED50: Rattus norvegicus
How it was run: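 Rats were trained to discriminate saline from LSD tartrate (186 nmol/kg ip). The read-out was presses on the drug lever. […] At least 59% gave partial substitution.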

Chain of 5-hydroxytryptamine receptor 2A (Rattus norvegicus) (P14842 whole entry): as the sequence (P14842 whole entry) above

SMILES	Activity [1] [%]	EC50 [2] [µM]	Ki [3] [nM]	Ki [4] [nM]	ED5 (Rattus norvegicus) [µmol/kg]	ED50 (Rattus norvegicus) [µmol/kg]
COc1cc2c(c(OC)c1OC)CC[C@@H]2CN	59	> 50	1120	–	–	–
COc1cc2c(c(OC)c1OC)CC[C@H]2CN	88	3.2	69	–	–	–
COc1cc2c(c(OC)c1OC)CCC2CN (racemic)	83	6.1	130	60	6.6	–
CCN(CC)C(=O)[C@@H]1C=C2c3cccc4[nH]cc(c34)C[C@H]2N(C)C1 [LYSERGIDE]	20	–	–	–	–	0.037
COc1cc(CCN)cc(OC)c1OC [MESCALINE]	86	11.3	360	380	–	34
